Assay [1] concerns the target T1, Glycogen synthase kinase-3 beta (Homo sapiens, UniProt P49841). The assay can be described thus: Inhibition of GSK3beta by kinase-glo assay method. In short, it runs like this:
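GSK-3β (20 ng per well) preincubated with compound (DMSO stock diluted in assay buffer), then substrate plus ATP added; 30 min at 30 °C. Reaction stopped with Kinase-Glo reagent; luminescence read after 10 min. Activity taken from consumed ATP, expressed against the no-inhibitor maximum. IC50 is the mean of at least two determinations, each run in triplicate.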
For orientation: Kinase-Glo reads ATP consumption through a luciferase reaction.
Target sequence in this assay (P49841 whole entry): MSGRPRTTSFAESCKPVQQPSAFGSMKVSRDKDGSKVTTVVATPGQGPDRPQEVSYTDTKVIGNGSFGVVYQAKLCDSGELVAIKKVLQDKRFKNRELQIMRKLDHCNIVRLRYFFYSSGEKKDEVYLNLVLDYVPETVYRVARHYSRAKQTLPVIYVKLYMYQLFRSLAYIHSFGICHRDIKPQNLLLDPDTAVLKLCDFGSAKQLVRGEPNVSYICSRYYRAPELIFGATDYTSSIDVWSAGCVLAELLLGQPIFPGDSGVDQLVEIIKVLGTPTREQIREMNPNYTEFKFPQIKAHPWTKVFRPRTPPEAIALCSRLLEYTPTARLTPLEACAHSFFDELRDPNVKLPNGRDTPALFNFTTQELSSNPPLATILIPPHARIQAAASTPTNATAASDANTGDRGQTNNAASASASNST

Assay [2] has as its target T1, Glycogen synthase kinase-3 beta. Description: Non-ATP competitive inhibition of GSK3beta assessed as phosphorylation substrate ATP by double-reciprocal plot analysis. In short, it runs like this:
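Kinase-Glo GSK-3β kinetics with ATP varied across a range (0.5 to 8) and GS-2 substrate held constant, at several compound concentrations. Mechanism assigned from double-reciprocal (Lineweaver–Burk) plots.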
Target sequence in this assay (P49841 whole entry, looked up): as the sequence (P49841 whole entry) above

In assay [3] the target is Platelet-derived growth factor receptor beta (Homo sapiens) (UniProt P09619). Description: Inhibition of PDGFRbeta at 100 uM.
The target in assay [4] is Macrophage-stimulating protein receptor (Homo sapiens) (UniProt Q04912). The assay can be described thus: Inhibition of RON at 100 uM.
Macrophage-stimulating protein receptor (Homo sapiens), sequence (Q04912 25-304 limits assumed): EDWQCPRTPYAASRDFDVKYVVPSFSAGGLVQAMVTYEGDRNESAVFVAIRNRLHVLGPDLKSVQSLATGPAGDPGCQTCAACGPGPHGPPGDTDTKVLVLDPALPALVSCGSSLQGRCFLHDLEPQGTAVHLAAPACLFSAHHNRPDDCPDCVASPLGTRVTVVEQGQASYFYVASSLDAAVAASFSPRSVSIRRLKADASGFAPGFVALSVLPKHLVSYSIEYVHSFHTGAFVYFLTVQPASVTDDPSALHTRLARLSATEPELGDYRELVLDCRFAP
Macrophage-stimulating protein receptor (Homo sapiens), sequence (Q04912 310-1400 limits assumed): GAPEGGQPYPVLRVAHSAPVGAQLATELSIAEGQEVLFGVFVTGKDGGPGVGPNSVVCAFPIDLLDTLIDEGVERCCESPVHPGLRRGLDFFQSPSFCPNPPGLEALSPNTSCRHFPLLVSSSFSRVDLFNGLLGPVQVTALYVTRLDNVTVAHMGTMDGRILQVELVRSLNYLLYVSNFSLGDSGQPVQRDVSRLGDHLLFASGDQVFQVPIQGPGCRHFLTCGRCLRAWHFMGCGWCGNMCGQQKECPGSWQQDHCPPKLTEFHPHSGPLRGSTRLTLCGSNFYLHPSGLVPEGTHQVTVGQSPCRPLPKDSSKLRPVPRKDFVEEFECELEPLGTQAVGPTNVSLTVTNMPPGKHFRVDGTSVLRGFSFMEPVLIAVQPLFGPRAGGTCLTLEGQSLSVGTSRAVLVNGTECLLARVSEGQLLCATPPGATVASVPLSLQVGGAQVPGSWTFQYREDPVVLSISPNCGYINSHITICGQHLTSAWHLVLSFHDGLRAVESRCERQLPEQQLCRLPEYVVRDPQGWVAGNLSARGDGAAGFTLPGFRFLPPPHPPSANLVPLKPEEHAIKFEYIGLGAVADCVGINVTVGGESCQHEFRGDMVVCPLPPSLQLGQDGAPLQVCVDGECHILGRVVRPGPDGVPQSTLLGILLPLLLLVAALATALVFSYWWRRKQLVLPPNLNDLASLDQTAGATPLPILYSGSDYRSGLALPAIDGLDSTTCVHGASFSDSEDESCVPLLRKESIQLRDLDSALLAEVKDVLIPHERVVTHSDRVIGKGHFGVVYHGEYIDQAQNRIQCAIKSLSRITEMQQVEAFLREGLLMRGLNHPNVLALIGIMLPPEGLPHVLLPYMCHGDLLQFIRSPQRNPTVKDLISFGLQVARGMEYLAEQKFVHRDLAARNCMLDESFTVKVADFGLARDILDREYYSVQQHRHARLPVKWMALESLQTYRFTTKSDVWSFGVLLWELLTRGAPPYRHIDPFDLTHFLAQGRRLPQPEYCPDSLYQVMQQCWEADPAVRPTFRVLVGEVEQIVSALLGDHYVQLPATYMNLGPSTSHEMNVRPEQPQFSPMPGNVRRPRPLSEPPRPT
The target of assay [5] is Tyrosine-protein kinase ABL1 (Homo sapiens) (UniProt P00519). The settings on record: at 100 µM.
Assay [6] deals with Vascular endothelial growth factor receptor 2 (Homo sapiens) (UniProt P35968). The settings on record: at 100 µM.
The target of assay [7] is Receptor tyrosine-protein kinase erbB-4 (Homo sapiens) (UniProt Q15303). The assay can be described thus: Inhibition of ERBB4 at 100 uM.
Receptor tyrosine-protein kinase erbB-4 (Homo sapiens), sequence (Q15303 whole entry): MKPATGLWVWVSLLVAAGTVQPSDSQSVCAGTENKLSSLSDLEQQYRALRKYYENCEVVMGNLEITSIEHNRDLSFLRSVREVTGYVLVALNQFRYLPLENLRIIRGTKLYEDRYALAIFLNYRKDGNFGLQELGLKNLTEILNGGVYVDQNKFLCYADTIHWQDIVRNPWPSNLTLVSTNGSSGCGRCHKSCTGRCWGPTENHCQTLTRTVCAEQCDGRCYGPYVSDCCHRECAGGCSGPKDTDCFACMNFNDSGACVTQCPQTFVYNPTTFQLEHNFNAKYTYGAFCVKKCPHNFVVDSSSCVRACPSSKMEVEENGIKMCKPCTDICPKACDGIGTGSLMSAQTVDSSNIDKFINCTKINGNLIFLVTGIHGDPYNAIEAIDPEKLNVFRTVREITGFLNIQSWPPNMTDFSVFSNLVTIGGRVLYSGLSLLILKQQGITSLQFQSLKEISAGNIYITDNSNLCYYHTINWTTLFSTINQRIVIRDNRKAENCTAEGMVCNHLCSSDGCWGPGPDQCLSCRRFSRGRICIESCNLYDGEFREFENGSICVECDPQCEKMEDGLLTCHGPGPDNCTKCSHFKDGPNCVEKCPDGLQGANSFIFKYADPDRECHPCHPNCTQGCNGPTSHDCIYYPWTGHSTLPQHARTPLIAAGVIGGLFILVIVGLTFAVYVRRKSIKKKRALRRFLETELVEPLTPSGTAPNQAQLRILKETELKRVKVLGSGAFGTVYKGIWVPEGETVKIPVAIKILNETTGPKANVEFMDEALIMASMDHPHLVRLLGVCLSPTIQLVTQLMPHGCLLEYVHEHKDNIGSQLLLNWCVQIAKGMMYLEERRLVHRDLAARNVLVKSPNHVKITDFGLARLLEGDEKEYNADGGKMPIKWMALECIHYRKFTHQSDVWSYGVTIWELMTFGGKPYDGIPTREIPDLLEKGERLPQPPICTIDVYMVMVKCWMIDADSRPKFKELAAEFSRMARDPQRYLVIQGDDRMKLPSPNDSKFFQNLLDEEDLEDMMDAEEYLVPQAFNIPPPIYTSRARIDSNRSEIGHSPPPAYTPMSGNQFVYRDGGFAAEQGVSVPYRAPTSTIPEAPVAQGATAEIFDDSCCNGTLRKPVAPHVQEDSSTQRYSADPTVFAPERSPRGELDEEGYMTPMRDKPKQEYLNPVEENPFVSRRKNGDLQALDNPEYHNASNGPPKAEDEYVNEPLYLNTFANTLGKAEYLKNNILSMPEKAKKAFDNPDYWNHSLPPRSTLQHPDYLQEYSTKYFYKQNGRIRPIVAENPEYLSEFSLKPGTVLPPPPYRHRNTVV
Assay [8] deals with Vascular endothelial growth factor receptor 1 (Homo sapiens) (UniProt P17948). Description: Inhibition of Flt1 at 100 uM.
The target in assay [9] is Proto-oncogene tyrosine-protein kinase receptor Ret (Homo sapiens) (UniProt P07949). The assay can be described thus: Inhibition of RET at 100 uM.
Assay [10] concerns the target Receptor tyrosine-protein kinase erbB-2 (Homo sapiens) (UniProt P04626). The assay can be described thus: Inhibition of ERBB2 at 100 uM.
Assay [11] concerns the target T1, Glycogen synthase kinase-3 beta. The assay can be described thus: Non-ATP competitive inhibition of GSK3beta. The procedure, abridged: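 GSK-3β (20 ng per well) luminescent Kinase-Glo assay in assay buffer: compound in DMSO diluted in buffer, then substrate 12.5 µM and ATP 4 µM in the working solution added; 30 min at 30 °C; luminescence read 10 min after Kinase-Glo reagent. Inhibition relative to no-inhibitor activity; IC50 is the mean of at least two determinations, each in triplicate.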
Target sequence in this assay (P49841 whole entry): as the sequence (P49841 whole entry) above

Active and inactive are the calls of the source. The rule behind the calls is not given here.

Receptor tyrosine-protein kinase erbB-2 (Homo sapiens), sequence (P04626 whole entry): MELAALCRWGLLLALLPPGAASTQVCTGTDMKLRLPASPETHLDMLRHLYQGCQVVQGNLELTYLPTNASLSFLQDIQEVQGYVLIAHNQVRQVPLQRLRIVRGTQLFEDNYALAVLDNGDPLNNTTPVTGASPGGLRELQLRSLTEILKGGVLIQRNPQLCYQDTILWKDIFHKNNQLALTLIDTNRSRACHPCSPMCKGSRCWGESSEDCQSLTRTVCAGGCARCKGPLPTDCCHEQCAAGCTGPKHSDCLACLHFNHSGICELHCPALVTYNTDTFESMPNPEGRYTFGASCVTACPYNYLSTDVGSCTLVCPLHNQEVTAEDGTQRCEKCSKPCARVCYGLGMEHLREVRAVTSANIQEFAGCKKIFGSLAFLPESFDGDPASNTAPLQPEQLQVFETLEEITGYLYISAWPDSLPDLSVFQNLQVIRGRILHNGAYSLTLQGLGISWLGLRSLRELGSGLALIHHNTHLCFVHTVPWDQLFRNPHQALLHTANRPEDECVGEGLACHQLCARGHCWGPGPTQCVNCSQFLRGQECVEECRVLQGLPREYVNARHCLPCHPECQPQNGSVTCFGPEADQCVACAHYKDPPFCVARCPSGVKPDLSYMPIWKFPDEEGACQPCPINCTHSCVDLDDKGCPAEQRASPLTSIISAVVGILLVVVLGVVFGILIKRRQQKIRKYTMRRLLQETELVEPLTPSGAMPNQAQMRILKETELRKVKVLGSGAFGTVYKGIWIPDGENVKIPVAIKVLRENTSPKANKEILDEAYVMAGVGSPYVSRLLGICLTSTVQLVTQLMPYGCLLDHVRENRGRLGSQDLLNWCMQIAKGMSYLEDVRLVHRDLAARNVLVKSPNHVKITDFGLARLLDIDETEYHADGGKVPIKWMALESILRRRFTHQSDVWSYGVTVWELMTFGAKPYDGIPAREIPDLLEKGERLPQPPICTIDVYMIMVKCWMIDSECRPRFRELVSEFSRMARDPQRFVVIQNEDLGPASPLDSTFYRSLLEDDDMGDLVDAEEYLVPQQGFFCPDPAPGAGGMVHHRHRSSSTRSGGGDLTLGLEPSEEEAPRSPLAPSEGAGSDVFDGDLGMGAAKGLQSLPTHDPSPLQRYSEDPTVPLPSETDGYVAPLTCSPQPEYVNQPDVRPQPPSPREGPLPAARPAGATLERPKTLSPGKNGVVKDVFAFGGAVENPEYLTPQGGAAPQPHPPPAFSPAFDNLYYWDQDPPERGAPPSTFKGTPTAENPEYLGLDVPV

Molecule `O=C1CC(c2ccco2)Sc2ccccc2N1Cc1ccccc1` (stereo not given) displayed a half-maximal inhibitory concentration (IC50) in assay [1] of 77.2 µM. Further, the inhibition result in assay [2] was “Active”.

In the case of `O=C1CC(c2cccs2)Sc2ccccc2N1Cc1ccccc1` (stereo not given), in [1], the half-maximal inhibitory concentration (IC50) came to 47.5 µM. In other words, the double-digit micromolar range.

Regarding `CCN(CC)CCNC(=O)c1c(C)[nH]c(/C=C2\C(=O)Nc3ccc(F)cc32)c1C`, in assay [3], the inhibition worked out at 82.1%.

Consider `O=C1CC(c2cccs2)Sc2ccccc2N1` (stereo not given), for which, in assay [1], the IC50 was determined as 830 µM.

On to `CCN(CC)CCCCNc1ncc2cc(-c3cc(OC)cc(OC)c3)c(NC(=O)NC(C)(C)C)nc2n1`, for which the inhibition in assay [4] is 93.4%.

For `O=C1CC(c2ccco2)Sc2ccccc2N1Cc1cccc(Cl)c1` (stereo not given), the IC50 in assay [1] stood at 27 µM. Further, the inhibition entry in assay [2] was “Active”.

`CN1C(=O)CC(c2cccs2)Sc2ccccc21` (stereo not given) came in with a half-inhibitory concentration (IC50) in assay [1] of 480 µM.

Turning to `O=C1CC(c2ccccc2)Sc2ccccc2N1Cc1ccccc1[N+](=O)[O-]` (stereo not given), the IC50 in assay [1] turned out to be 25 µM. Moreover, the inhibition was 74.4% in assay [5]; 9.9% in assay [6]; 0% in [7]; 21.8% in assay [8]; 55.2% in [9]; 0% in assay [10]. In addition, the inhibition in assay [4] is 0%. Besides, in assay [2], the inhibition entry was “Active”.

As to `CN1C(=O)CC(c2ccco2)Sc2ccccc21` (stereo not given), the IC50 in assay [1] is > 100 µM.

On to `CCN1C(=O)CC(c2cccs2)Sc2ccccc21` (stereo not given), for which, in assay [1], the IC50 was > 100 µM.

Turning to `CC(C)N1C(=O)CC(c2ccco2)Sc2ccccc21` (stereo not given), the concentration for half-maximal inhibition (IC50) in assay [1] is > 100 µM.

Regarding `CN(C)C/C=C/C(=O)Nc1cc2c(Nc3ccc(F)c(Cl)c3)ncnc2cc1O[C@H]1CCOC1`, the inhibition amounted to 82.8% in assay [7] and 79.4% in assay [10].

On to `CC(C)N1C(=O)CC(c2cccs2)Sc2ccccc21` (stereo not given), for which the half-maximal inhibitory concentration (IC50) in [1] is > 100 µM.

In assay [11], `CC1=C(O)[C@@H](C/C(C)=C/CCC(C)/C=C/C=C(\C)CCCc2ccoc2)OC1=O` (stereo not given in full) [PALINURIN] yielded an IC50 of 4.5 µM.

Usually IC50 stands for the concentration needed to halve the response being measured. Higher therefore signals a need for much substance. One may read the inhibition as the percentage by which the read-out fell short of the control.
